Measurements reported in ChEMBL document CHEMBL3817777, “A new motif for inhibitors of geranylgeranyl diphosphate synthase” (Bioorg Med Chem, 2016).
The source made the active and inactive calls. The calls are words filed in the database; no cut-off is given here.

Assays:
[1] = biological target: T1, Geranylgeranyl pyrophosphate synthase (Homo sapiens) (UniProt O95749); assay: Inhibition of GGDPS in human RPMI8266 cells assessed as disruption of Rap1a geranylgeranylation after 48 hrs by immunoblot analysis; format: cell-based
T1 sequence (whole entry): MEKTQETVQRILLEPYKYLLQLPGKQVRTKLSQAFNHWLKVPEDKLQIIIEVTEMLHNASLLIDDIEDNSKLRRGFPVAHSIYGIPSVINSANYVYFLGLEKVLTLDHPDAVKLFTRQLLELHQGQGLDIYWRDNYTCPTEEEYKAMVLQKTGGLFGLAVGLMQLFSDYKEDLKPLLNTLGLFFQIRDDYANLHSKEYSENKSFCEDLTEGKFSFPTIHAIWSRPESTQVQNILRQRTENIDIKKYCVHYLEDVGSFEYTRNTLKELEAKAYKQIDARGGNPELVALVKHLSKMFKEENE
Procedure, shortened: (§1)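 Cells were lysed in RIPA buffer (0.15 M NaCl, 1% deoxycholate, 0.1% SDS, 1% Triton X-100, 0.05 M Tris HCl) with protease and phosphatase inhibitors. Protein was quantified by BCA, and equal amounts were run on SDS-PAGE and transferred to PVDF. Blots were probed for unmodified Rap1a, a GGTase I substrate, and detected with HRP secondary antibodies and ECL.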

[2] = biological target: T1, Geranylgeranyl pyrophosphate synthase (Homo sapiens); assay: Inhibition of GGDPS in human RPMI8266 cells assessed as lambda light chain levels after 48 hrs by ELISA; format: cell-based
[3] = Cytotoxicity against human RPMI8266 cells after 48 hrs by MTT assay; format: functional, cell-based; conditions: RPMI8266, 48 h
Procedure, shortened: (§2)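 Cells were plated at 2.5 ×10^4 cells/100 μL/well and exposed to compounds for 48 hrs. MTT (5 mg/mL in PBS) was then added for 4 hrs, and the product was solubilized overnight at 37 °C in 0.01 M HCl/10% SDS. Absorbance was read at 540 nm, with untreated controls set as 100% MTT activity. Each test ran in quadruplicate across three independent experiments, and EC50 is reported as mean ± standard deviation.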

[4] = Cytotoxicity against human MM1S cells after 48 hrs by MTT assay; format: functional, cell-based; conditions: MM1.S; procedure, shortened: as §2
[5] = Cytotoxicity against human ALMC2 cells after 48 hrs by MTT assay; format: functional, cell-based; conditions: ALMC2, 48 h; procedure, shortened: as §2
[6] = biological target: T1, Geranylgeranyl pyrophosphate synthase (Homo sapiens); assay: Inhibition of GGDPS in human RPMI8266 cells assessed as disruption of Rap1a geranylgeranylation at 1 uM after 48 hrs by immunoblot analysis in presence of GGDP; format: cell-based; procedure, shortened: as §1
[7] = biological target: T1, Geranylgeranyl pyrophosphate synthase (Homo sapiens); assay: Inhibition of GGDPS in human RPMI8266 cells assessed as lambda light chain levels at 1 uM after 48 hrs by ELISA in presence of GGDP; format: cell-based
[8] = biological target: T1, Geranylgeranyl pyrophosphate synthase (Homo sapiens); assay: Inhibition of GGDPS in human RPMI8266 cells assessed as disruption of Rap1a geranylgeranylation at 5 uM after 48 hrs by immunoblot analysis in presence of GGDP; format: cell-based; procedure, shortened: as §1
[9] = biological target: T1, Geranylgeranyl pyrophosphate synthase (Homo sapiens); assay: Inhibition of GGDPS in human RPMI8266 cells assessed as lambda light chain levels at 5 uM after 48 hrs by ELISA in presence of GGDP; format: cell-based
[10] = biological target: T1, Geranylgeranyl pyrophosphate synthase (Homo sapiens); assay: Inhibition of GGDPS in human RPMI8266 cells assessed as disruption of Rap1a geranylgeranylation at 5 uM after 48 hrs by immunoblot analysis in presence of mevalonate; format: cell-based; procedure, shortened: as §1
[11] = biological target: T1, Geranylgeranyl pyrophosphate synthase (Homo sapiens); assay: Inhibition of GGDPS in human RPMI8266 cells assessed as lambda light chain levels at 5 uM after 48 hrs by ELISA in presence of mevalonate; format: cell-based
[12] = biological target: T1, Geranylgeranyl pyrophosphate synthase (Homo sapiens); assay: Inhibition of GGDPS in human RPMI8266 cells assessed as disruption of Rap1a geranylgeranylation at low concentrations after 48 hrs by immunoblot analysis; format: cell-based; procedure, shortened: as §1
[13] = biological target: T1, Geranylgeranyl pyrophosphate synthase (Homo sapiens); assay: Inhibition of GGDPS in human RPMI8266 cells assessed as lambda light chain levels at low concentrations after 48 hrs by ELISA; format: cell-based

CC(C)=CCC/C(C)=C/CC(P(=O)(OCC[C@@H](C)CCC=C(C)C)OCOC(=O)C(C)(C)C)P(=O)(OCOC(=O)C(C)(C)C)OCOC(=O)C(C)(C)C (stereo partly drawn)
inhibition [1]: Dose-dependent effect
inhibition [2]: Dose-dependent effect
EC50 [3]: 7.1 µM
EC50 [4]: 5.7 µM
EC50 [5]: 12.6 µM

CC(C)=CCC/C(C)=C/CC(C)(P(=O)(OCC[C@@H](C)CCC=C(C)C)OCOC(=O)C(C)(C)C)P(=O)(OCOC(=O)C(C)(C)C)OCOC(=O)C(C)(C)C (stereo partly drawn)
inhibition [1]: Dose-dependent effect
inhibition [2]: Dose-dependent effect
EC50 [3]: 1.6 µM
EC50 [4]: 2.7 µM
EC50 [5]: 5.4 µM
inhibition [6]: inactive
inhibition [7]: inactive

CC[C@H](C)C(=O)O[C@H]1C[C@@H](C)C=C2C=C[C@H](C)[C@H](CC[C@@H]3C[C@@H](O)CC(=O)O3)[C@H]21
inhibition [8]: inactive
inhibition [9]: inactive
inhibition [10]: inactive
inhibition [11]: inactive

CC(C)=CCC/C(C)=C/CC(C)(P(=O)(OCC[C@H](C)CCC=C(C)C)OCOC(=O)C(C)(C)C)P(=O)(OCOC(=O)C(C)(C)C)OCOC(=O)C(C)(C)C (stereo partly drawn)
inhibition [12]: Active
inhibition [13]: Active

CC(C)=CCC/C(C)=C/CC(C/C=C(\C)CCC=C(C)C)(P(=O)(OCC[C@@H](C)CCC=C(C)C)OCOC(=O)C(C)(C)C)P(=O)(OCOC(=O)C(C)(C)C)OCOC(=O)C(C)(C)C (stereo partly drawn)
inhibition [1]: Dose-dependent effect
inhibition [2]: Dose-dependent effect
EC50 [3]: 26.7 µM
EC50 [4]: 48.2 µM
EC50 [5]: > 100 µM

C=CCC(C/C=C(\C)CCC=C(C)C)(P(=O)(OCC[C@@H](C)CCC=C(C)C)OCOC(=O)C(C)(C)C)P(=O)(OCOC(=O)C(C)(C)C)OCOC(=O)C(C)(C)C (stereo partly drawn)
inhibition [1]: Dose-dependent effect
inhibition [2]: Dose-dependent effect
EC50 [3]: 8.4 µM
EC50 [4]: 10.7 µM
EC50 [5]: 25.4 µM

CC(C)=CCC/C(C)=C/CC(CC=C(C)C)(P(=O)(OCC[C@@H](C)CCC=C(C)C)OCOC(=O)C(C)(C)C)P(=O)(OCOC(=O)C(C)(C)C)OCOC(=O)C(C)(C)C (stereo partly drawn)
inhibition [1]: Dose-dependent effect
inhibition [2]: Dose-dependent effect
EC50 [3]: 7.3 µM
EC50 [4]: 25.3 µM
EC50 [5]: 28.2 µM
